Results taken from ChEMBL document CHEMBL1208737, “Synthesis and in vitro evaluation of N-alkyl-3-hydroxy-3-(2-imino-3-methyl-5-oxoimidazolidin-4-yl)indolin-2-one analogs as potential anticancer agents” (2010).

Experiments:
Assay type in all cases: functional
[1] = Growth inhibition of human Hs 578T cells by sulforhodamine B assay; conditions: read-out: LC50 (the source's name)
Procedure, shortened: (§1)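 Five-dose response testing across a 57-line human tumour panel (leukemia, non-small cell lung, colon, CNS, melanoma, ovarian, renal, prostate, breast), done after a single-dose primary screen run per the NCI method. Effect plotted against log10 molar drug concentration for each cell line. GI50 is the concentration giving a 50% reduction in net protein increase versus control cells.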

CAKI-1 = experiment: Growth inhibition of human Caki1 cells by sulforhodamine B assay; procedure, shortened: as §1
786-0 = experiment: Growth inhibition of human 786-0 cells by sulforhodamine B assay; procedure, shortened: as §1
ACHN = experiment: Growth inhibition of human ACHN cells by sulforhodamine B assay; procedure, shortened: as §1
OVCAR-5 = experiment: Growth inhibition of human OVCAR5 cells by sulforhodamine B assay; procedure, shortened: as §1
SK-MEL-28 = experiment: Growth inhibition of human SK-MEL-28 cells by sulforhodamine B assay; procedure, shortened: as §1
NCI-H23 = experiment: Growth inhibition of human NCI-H23 cells by sulforhodamine B assay; procedure, shortened: as §1
HCC 2998 = experiment: Growth inhibition of human HCC2998 cells by sulforhodamine B assay; procedure, shortened: as §1
UACC-62 = experiment: Growth inhibition of human UACC62 cells by sulforhodamine B assay
Procedure, shortened: (§2)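 Part of a 57-line human tumour cell panel run at five doses. Growth effect was plotted against log10 molar drug concentration for each cell line. GI50 is the concentration giving a 50% reduction in net protein increase relative to untreated control cells, read from the dose-response curve.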

MDA-MB-468 = experiment: Growth inhibition of human MDA-MB-468 cells by sulforhodamine B assay; procedure, shortened: as §1
SN12C = experiment: Growth inhibition of human SN12C cells by sulforhodamine B assay; procedure, shortened: as §1
UACC-257 = experiment: Growth inhibition of human UACC257 cells by sulforhodamine B assay; procedure, shortened: as §2
EKVX = experiment: Growth inhibition of human EKVX cells by sulforhodamine B assay; procedure, shortened: as §1
MOLT-4 = experiment: Growth inhibition of human MOLT4 cells by sulforhodamine B assay; procedure, shortened: as §1
SNB-75 = experiment: Growth inhibition of human SNB75 cells by sulforhodamine B assay; procedure, shortened: as §1
SK-MEL-5 = experiment: Growth inhibition of human SK-MEL-5 cells by sulforhodamine B assay; procedure, shortened: as §1
SNB-19 = experiment: Growth inhibition of human SNB19 cells by sulforhodamine B assay; procedure, shortened: as §1
UO-31 = experiment: Growth inhibition of human UO31 cells by sulforhodamine B assay; procedure, shortened: as §2
MDA-MB-435 = experiment: Growth inhibition of human MDA-MB-435 cells by sulforhodamine B assay; procedure, shortened: as §1
KM12 = experiment: Growth inhibition of human KM12 cells by sulforhodamine B assay; procedure, shortened: as §1
A498 = experiment: Growth inhibition of human A498 cells by sulforhodamine B assay; procedure, shortened: as §1
LOX IMVI = experiment: Growth inhibition of human LOXIMVI cells by sulforhodamine B assay
Procedure, shortened: (§3)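 Five-dose response testing across the 57-line human tumour panel. Growth effect was plotted against log10 drug concentration for each cell line. GI50 is the molar concentration giving a 50% reduction in net protein increase relative to untreated control cells. TGI (total growth inhibition) and LC50 (concentration lethal to 50% of cells) were read from the same curves.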

HT-29 = experiment: Growth inhibition of human HT-29 cells by sulforhodamine B assay; procedure, shortened: as §1
A549 = experiment: Growth inhibition of human A549 cells by sulforhodamine B assay; procedure, shortened: as §3
TK-10 = experiment: Growth inhibition of human TK10 cells by sulforhodamine B assay; procedure, shortened: as §2
IGROV-1 = experiment: Growth inhibition of human IGROV1 cells by sulforhodamine B assay; procedure, shortened: as §1
PC-3 = experiment: Growth inhibition of human PC3 cells by sulforhodamine B assay; procedure, shortened: as §1
SF-295 = experiment: Growth inhibition of human SF295 cells by sulforhodamine B assay; procedure, shortened: as §1
M14 = experiment: Growth inhibition of human M14 cells by sulforhodamine B assay; procedure, shortened: as §1
[2] = read-out: LC50 (the source's name)

For `COc1ccc(CN2C(=O)C(O)(C3C(=O)NC(=N)N3C)c3ccccc32)cc1` (configuration not stated), which CC50 [1] is on record?
Its CC50 is greater than 100 µM.

And the GI50 (CAKI-1)?
The GI50 was 53.9 µM.

What about the CC50 (CAKI-1; [2]) of the same compound?
Its CC50 is greater than 100 µM.

What about the GI50 (786-0) of the same compound?
Its GI50 is 23 µM.

What about the CC50 (786-0; [2]) of the same compound?
The CC50 was greater than 100 µM.

What about the GI50 (ACHN) of the same compound?
The GI50 was greater than 100 µM.

And the CC50 (ACHN; [2])?
Its CC50 is greater than 100 µM.

What about the GI50 (OVCAR-5) of the same compound?
Its GI50 is 42.1 µM.

What about the CC50 (OVCAR-5; [2]) of the same compound?
The CC50 was greater than 100 µM.

What about the GI50 (SK-MEL-28) of the same compound?
The GI50 was 36.9 µM.

And the CC50 (SK-MEL-28; [2])?
The CC50 was greater than 100 µM.

What about the GI50 (NCI-H23) of the same compound?
Its GI50 is 13.9 µM.

And the LC50 (NCI-H23)?
The LC50 was greater than 100 µM.

And the GI50 (HCC 2998)?
Its GI50 is 12.8 µM.

What about the LC50 (HCC 2998) of the same compound?
The LC50 was 63.9 µM.

And the GI50 (UACC-62)?
The GI50 was 27.7 µM.

What about the CC50 (UACC-62; [2]) of the same compound?
The CC50 was greater than 100 µM.

And the GI50 (MDA-MB-468)?
The GI50 was 11.6 µM.

And the LC50 (concentration causing 50% net cell kill) (MDA-MB-468)?
Its LC50 (concentration causing 50% net cell kill) is greater than 100 µM.

What about the GI50 (SN12C) of the same compound?
The GI50 was greater than 100 µM.

What about the CC50 (SN12C; [2]) of the same compound?
The CC50 was greater than 100 µM.

What about the GI50 (UACC-257) of the same compound?
Its GI50 is 6.28 µM.

And the LC50 (UACC-257)?
The LC50 was greater than 100 µM.

And the GI50 (EKVX)?
Its GI50 is 71.7 µM.

And the LC50 (EKVX)?
Its LC50 is greater than 100 µM.

And the GI50 (MOLT-4)?
The GI50 was 4.79 µM.

What about the CC50 (MOLT-4; [2]) of the same compound?
Its CC50 is greater than 100 µM.

And the GI50 (SNB-75)?
The GI50 was 28.8 µM.

What about the CC50 (SNB-75; [2]) of the same compound?
Its CC50 is greater than 100 µM.

And the GI50 (SK-MEL-5)?
The GI50 was 37.3 µM.

What about the CC50 (SK-MEL-5; [2]) of the same compound?
Its CC50 is greater than 100 µM.

And the GI50 (SNB-19)?
The GI50 was 30.6 µM.

And the CC50 (SNB-19; [2])?
Its CC50 is greater than 100 µM.

What about the GI50 (UO-31) of the same compound?
Its GI50 is 83.2 µM.

What about the CC50 (UO-31; [2]) of the same compound?
Its CC50 is greater than 100 µM.

What about the GI50 (MDA-MB-435) of the same compound?
Its GI50 is 10.6 µM.

And the CC50 (MDA-MB-435; [2])?
Its CC50 is greater than 100 µM.

And the GI50 (KM12)?
Its GI50 is 2870 nM.

And the CC50 (KM12; [2])?
The CC50 was 80.4 µM.

And the GI50 (A498)?
Its GI50 is greater than 100 µM.

And the CC50 (A498; [2])?
The CC50 was greater than 100 µM.

And the GI50 (LOX IMVI)?
The GI50 was 8.09 µM.

And the CC50 (LOX IMVI; [2])?
The CC50 was greater than 100 µM.

What about the GI50 (HT-29) of the same compound?
Its GI50 is 4.06 µM.

What about the LC50 (HT-29) of the same compound?
The LC50 was greater than 100 µM.

And the GI50 (A549)?
Its GI50 is 43.6 µM.

And the LC50 (A549)?
Its LC50 is greater than 100 µM.

What about the GI50 (TK-10) of the same compound?
The GI50 was greater than 100 µM.

And the CC50 (TK-10; [2])?
Its CC50 is greater than 100 µM.

What about the GI50 (IGROV-1) of the same compound?
The GI50 was 3.26 µM.

What about the CC50 (IGROV-1; [2]) of the same compound?
The CC50 was greater than 100 µM.

And the GI50 (PC-3)?
Its GI50 is 46.9 µM.

What about the CC50 (PC-3; [2]) of the same compound?
Its CC50 is greater than 100 µM.

And the GI50 (SF-295)?
The GI50 was 26 µM.

And the CC50 (SF-295; [2])?
Its CC50 is greater than 100 µM.

What about the GI50 (M14) of the same compound?
Its GI50 is 4.93 µM.

And the LC50 (M14)?
The LC50 was greater than 100 µM.
